Assay results reported in ChEMBL document CHEMBL4043282, “Discovery of the First Potent, Selective, and Orally Bioavailable Signal Peptide Peptidase-Like 2a (SPPL2a) Inhibitor Displaying Pronounced Immunomodulatory Effects In Vivo” (J Med Chem, 2018).
Active and inactive are the calls of the source. No cut-off for these calls is given here.

Key:
[1] = Drug uptake in mouse spleen at 30 mg/kg, po administered as single dose after 4 hrs by LC/MS/MS analysis; assay type: ADME, organism-based; conditions: read-out: Drug uptake
[2] = Selectivity ratio of IC50 for human gamma-secretase expressed in HEK293 cells to IC50 for human SPPL2a expressed in HEK293 cells
Outline: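 HEK293 transiently transfected: SPPL2a arm with human SPPL2a, VP16-TNFα(aa1-76)-NTF and Gal4-luciferase; γ-secretase arm with human Notch1-VP16-Gal4 plus reporter (endogenous γ-secretase). Compound added 3 h after plating, 10 μM–0.3 nM final, triplicate, 24 h at 37 °C; luminescence read. IC50 from concentration vs normalised luminescence; ratio of the two IC50s.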

[3] = Drug uptake in mouse spleen at 100 mg/kg, po administered as single dose after 4 hrs by LC/MS/MS analysis; assay type: ADME, organism-based; conditions: read-out: Drug uptake
[4] = molecular target: T1, Signal peptide peptidase-like 2A (Mus musculus) (UniProt Q9JJF9); experiment: Reversible inhibition of SPPL2a in mouse A20 cells assessed as increase in CD74/p8 accumulation at 2 uM preincubated for 16 hrs followed by compound wash out measured up to 2 hrs by Western blot method; assay type: cell-based
T1 sequence (whole entry): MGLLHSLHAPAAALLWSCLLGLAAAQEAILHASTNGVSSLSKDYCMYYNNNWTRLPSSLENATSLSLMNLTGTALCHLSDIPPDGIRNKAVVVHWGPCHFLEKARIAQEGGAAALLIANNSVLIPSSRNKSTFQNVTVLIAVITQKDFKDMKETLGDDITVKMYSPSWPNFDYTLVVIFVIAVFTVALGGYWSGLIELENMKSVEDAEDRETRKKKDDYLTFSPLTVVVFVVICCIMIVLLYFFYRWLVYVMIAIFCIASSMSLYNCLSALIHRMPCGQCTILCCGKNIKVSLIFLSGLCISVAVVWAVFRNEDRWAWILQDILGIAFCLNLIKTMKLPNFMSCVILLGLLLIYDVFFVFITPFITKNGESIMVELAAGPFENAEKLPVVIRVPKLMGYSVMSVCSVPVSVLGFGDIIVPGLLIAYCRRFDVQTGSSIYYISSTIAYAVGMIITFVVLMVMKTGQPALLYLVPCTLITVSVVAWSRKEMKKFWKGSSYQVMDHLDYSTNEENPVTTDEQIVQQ

Mus musculus [5] = experiment: In vivo inhibition of gamma-secretase dependent Notch1 signaling in mouse assessed as effect on Hes1 mRNA level in thymus at 3 to 30 mg/kg, po bid administered at 8 and 16 hrs dosing interval between first and second dose respectively for 11 days measured 16 hrs post last dose on day 12 by RT-PCR analysis; assay type: organism-based
Outline: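 Thymus and jejunum excised into RNALater, 4 °C overnight, washed, frozen at −80 °C; total RNA from 10 mg tissue by MagNA Pure LC; Hes1 measured by TaqMan real-time PCR; significance by two-tailed heteroscedastic Student's t-test.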

Rattus norvegicus = experiment: In vivo inhibition of SPPL2a in Lewis rat assessed as accumulation of CD74/p8 in blood at 3 mg/kg first dose administered via oral gavage followed by second dose after 8 hrs measured 16 hrs post second dose by Western blot method; assay type: functional, organism-based
Outline: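 Rat blood (200 μL) red cells lysed with RBC lysis buffer three times, pellet lysed in Tris pH 6.8/NaCl/EDTA/Triton X-100/deoxycholate with protease inhibitors; Western blot for CD74/p8 with affinity-purified antibody specific for rat CD74/p8 at 1:200.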

[6] = Total concentration in Lewis rat blood at 1 mg/kg, po bid after 24 hrs by LC/MS/MS analysis; assay type: ADME, organism-based; conditions: read-out: Drug uptake
[7] = molecular target: T2, Signal peptide peptidase-like 2A (Rattus norvegicus, UniProt D3ZNG3); experiment: Inhibition of rat SPPL2a expressed in human U2OS cells using EGFP-labeled TNFalpha (1 to 77 residues) NLS as substrate after 24 hrs by Hoechst staining based high content imaging assay; assay type: cell-based
T2 sequence (D3ZNG3 whole entry): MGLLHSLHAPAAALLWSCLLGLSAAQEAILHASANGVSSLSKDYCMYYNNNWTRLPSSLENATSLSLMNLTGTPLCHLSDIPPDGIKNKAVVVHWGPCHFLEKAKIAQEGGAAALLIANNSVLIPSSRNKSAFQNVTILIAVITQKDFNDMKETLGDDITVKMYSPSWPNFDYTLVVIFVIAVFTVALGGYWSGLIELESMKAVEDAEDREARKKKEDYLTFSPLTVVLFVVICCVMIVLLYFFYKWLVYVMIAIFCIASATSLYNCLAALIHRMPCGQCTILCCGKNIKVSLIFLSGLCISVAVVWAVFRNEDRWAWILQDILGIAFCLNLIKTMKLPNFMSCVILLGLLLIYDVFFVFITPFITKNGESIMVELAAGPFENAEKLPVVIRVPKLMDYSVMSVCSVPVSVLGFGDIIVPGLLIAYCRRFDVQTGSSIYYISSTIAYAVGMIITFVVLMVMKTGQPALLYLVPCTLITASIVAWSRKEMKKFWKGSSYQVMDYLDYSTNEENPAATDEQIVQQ
Outline: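 Stable U-2 OS line with constitutive rat SPPL2a and doxycycline-inducible rat TNFα(aa1-77)-NTF–EGFP-NLS; 3000 cells/well, 3–4 h at 37 °C, then inhibitor in doxycycline medium, 11-point, 100 μM–1 nM final (0.9% DMSO, 5 μg/mL doxycycline), 24 h. PFA fixation, Hoechst nuclei; nuclear minus cytoplasmic-ring EGFP intensity. Normalised to DMSO and reference-inhibitor controls; IC50 by nonlinear regression.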

[8] = Drug uptake in Lewis rat spleen at 1 mg/kg, po bid after 24 hrs by LC/MS/MS analysis; assay type: ADME, organism-based; conditions: read-out: Drug uptake
Mus musculus [9] = experiment: Immunomodulatory activity in mouse assessed as reduction in plasmacytoid dendritic cells in splenocyte at 3 to 30 mg/kg administered via oral gavage bid at 8 and 16 hrs dosing interval between first and second dose respectively for 11 days measured 16 hrs post last dose on day 12 by B220 staining based flow cytometry; assay type: functional, organism-based
Outline: (§1)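 Mice gavaged with compound in 0.5% MC:0.5% Tween or PEG:D5W 3:1. Spleens dissociated in GentleMACS, filtered at 40 μm, ACK red-cell lysis, counted; 1 × 10^6 splenocytes stained 30 min on ice in HBSS/2% FBS/5 mM EDTA with antimouse panels for B-cell subsets (B220, CD21, CD23, IgM, IgD) or dendritic cells (PDCA1, CD11c, MHCII, lineage markers); analyzed on Fortessa flow cytometer.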

Mus musculus [10] = experiment: Immunomodulatory activity in mouse assessed as reduction in transition T1 B cells in splenocyte at 3 to 30 mg/kg administered via oral gavage bid at 8 and 16 hrs dosing interval between first and second dose respectively for 11 days measured 16 hrs post last dose on day 12 by flow cytometry; assay type: functional, organism-based; outline: as §1
Plasma = experiment: Cmin in mouse plasma at 30 mg/kg, po bid administered at 8 and 16 hrs dosing interval between first and second dose respectively for 11 days measured predose on day 12 by LC/MS/MS analysis; assay type: ADME, organism-based; conditions: in vivo, read-out: Cmin
Outline: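 Mice gavaged bid in 0.5% MC:0.5% Tween or PEG:D5W 3:1; trough sample taken before the morning dose; 50 μL retro-orbital blood into LiHep tubes, kept on ice, plasma separated at 2823g for 5 min, stored at −20 °C until analysis.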

Mus musculus [11] = experiment: Immunomodulatory activity in mouse assessed as reduction in marginal zone B cells in splenocyte at 3 to 30 mg/kg administered via oral gavage bid at 8 and 16 hrs dosing interval between first and second dose respectively for 11 days measured 16 hrs post last dose on day 12 by flow cytometry; assay type: functional, organism-based; outline: as §1

concentration at 4 h [1] [nM] | concentration at 4 h [3] [nM] | inhibition [4] | concentration at 24 h [6] [nM] | IC50 [7] [nM] | concentration at 24 h [8] [nM] | concentration (Plasma) [nM] | SMILES | Ratio IC50 [2] | Activity (Mus musculus [5]) | inhibition (Rattus norvegicus) | Activity (Mus musculus [9]) | Activity (Mus musculus [10]) | Activity (Mus musculus [11])
434 | 1440 | Active | – | – | – | – | Cc1ccccc1NC(=O)C[C@@H](C)C(=O)N[C@@H]1C(=O)N2CCCN2Cc2ccccc21 | 52 | – | – | – | – | –
– | – | – | 49 | 56 | 330 | 1100 | Cc1ncc(F)cc1NC(=O)C[C@H](C(=O)N[C@@H]1C(=O)N2CC3(CC3)CN2C(=O)c2ccccc21)C1CC1 | – | Non-Toxic | Active | inactive | Active | Active
